Screening results (PubChem)
Compounds with a hit are over-represented: about 1.5% of the library has one in this group of screens.
CSN deneddyl inh = CSN deneddylation inhibition; Q92905; 0.38% of 360,000 active; inhibition, % at 12.5 µM; Purified CSN, SCF-Nedd8-OG deneddylation, fluorescence polarization;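 active means pattern-corrected inhibition above about 35%, with an unprinted fluorescence ratio check between 0.5 and 1.5, limit read from the data, passing the limit was not always enough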
Target sequence (Q92905 whole entry, looked up, one chain of several): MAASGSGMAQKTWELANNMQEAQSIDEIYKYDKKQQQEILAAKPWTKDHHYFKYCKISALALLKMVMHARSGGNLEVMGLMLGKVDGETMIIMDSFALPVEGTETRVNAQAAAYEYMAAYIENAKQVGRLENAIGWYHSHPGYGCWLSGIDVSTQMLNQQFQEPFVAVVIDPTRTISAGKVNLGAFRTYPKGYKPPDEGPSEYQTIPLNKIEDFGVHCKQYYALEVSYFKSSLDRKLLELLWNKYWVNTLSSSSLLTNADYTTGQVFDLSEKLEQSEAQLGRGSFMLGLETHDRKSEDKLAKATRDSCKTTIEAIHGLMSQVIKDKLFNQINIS
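Schedule: reaction 90 min, room temperature / Assay system: HEK293T-derived human Csn5 enzyme / Input: Csn5 at 0.24 nM final / Measure: inhibition of Csn5 cleavage, % / Control set: substrate-only high control, full reaction low control / Technique: fluorescence polarization of the substrate / Buffer or medium: Tris/NaCl/DTT buffer, pH 7.5 / Reagent: SCFSkp2-Nedd8OG substrate at 10 nM final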
TPT1 inh = C. albicans TPT1 enzyme inhibition; recombinant caTPT1, FP RNA substrate dephosphorylation; inhibition, % at 5 µM; AID 1962; 0.81% of 300,000 active;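 active means inhibition above the mean of all tested compounds plus 3 SD, set per screening campaign, cut at about 24% in these data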
HNF4A DNA FP = change in binding of human HNF4 alpha to DNA. HNF4a-FITC DNA binding, fluorescence polarization, 1 h. activity change, % at 10 µM. 0.3% of 360,000 active. AID 1224865; in the data active means activity change above about 30%, passing the limit was not always enough
Rpn11 inh = blocks the human proteasome subunit Rpn11 | human 26S proteasome, Ub4-pepOG fluorescence polarization; 20S core pre-blocked with epoxomicin | calls only at 20 µM | 0.59% of 360,000 active | AID 588493;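 active means inhibition at 20 µM, scaled to each plate's controls, above about 33%, limit read from the data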
caTPT1 confirm = confirmation of Candida albicans TPT1 inhibitors; shares compounds with TPT1 inh; recombinant caTPT1, fluorescence polarization, RNase T1 coupled; inhibition, % at 5 µM; 74% of 2,400 active; AID 2149;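 active means inhibition above the primary screen limit, the mean inhibition of all tested compounds plus 3 SD, cut at about 25% in these data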
RNase T1 counter = counter-screen for TPT1 inhibitors: inhibitors of Aspergillus oryzae RNase T1; shares compounds with TPT1 inh; RNase T1 cleavage, fluorescence polarization, 1536-well; inhibition, % at 5 µM; 83% of 2,400 active; AID 2153;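 active means inhibition above the solvent-only control well mean plus 3 SD, limit set per screening run, cut at about 23% in these data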;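 further: inhibitors block cleavage so intact labeled substrate keeps polarization high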
Target sequence (P00651 whole entry, looked up): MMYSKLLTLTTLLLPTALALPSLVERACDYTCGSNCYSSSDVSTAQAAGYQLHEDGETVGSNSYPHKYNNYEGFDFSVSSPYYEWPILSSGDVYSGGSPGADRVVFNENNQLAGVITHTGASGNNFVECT
Hits are given with their value; n = inactive; x = not tested or not shown.

SMILES | CSN deneddyl inh | TPT1 inh | HNF4A DNA FP | Rpn11 inh | caTPT1 confirm | RNase T1 counter
Nc1nonc1C(=O)N/N=C/c1cc(Br)ccc1O | x | 32.5 | x | x | 29.9 | 38.4
CC(CC1C(C#N)=C(N)SC(N)=C1C#N)c1ccccc1 (centres undefined) | 57.9 | 59.8 | n | x | 28.5 | 38.0
CC1CCN(Cc2c(O)ccc3c2O/C(=C\c2ccco2)C3=O)CC1 | n | n | n | n | x | x
Cc1noc(C)c1S(=O)(=O)N(C)C[C@H]1OCc2cn(nn2)CCCC(=O)N([C@H](C)CO)C[C@@H]1C | n | x | n | n | x | x
CCCn1c(/C=C/c2ccco2)nc2ccccc21 | n | 25.0 | n | n | 38.3 | 50.9
COc1cccc(NC(=O)Nc2ccc(C(C)(C)C)cc2)c1 | n | x | n | n | x | x
COc1cc2oc(=O)cc(CN3CCN(c4ccccc4F)CC3)c2cc1Cl | n | x | n | n | x | x
CC(=O)c1cc(NC(=O)c2ccc(C)cc2)c(=O)oc1C | n | n | n | n | x | x
O=C(Nc1ccn(-c2ccccc2)n1)c1ccccc1Br | n | 33.5 | n | n | n | n
CCNC(=O)/C(C#N)=C/c1c(N2CCCCCC2)nc2ccccn2c1=O | n | n | n | n | x | x
CSc1cccc(NC(=O)NCc2cccc(CNC(=O)Nc3cccc(SC)c3)c2)c1 | n | 50.6 | n | n | n | n
CCOc1ccccc1NC(=O)COC(=O)C1CCC(=O)N1 (centres undefined) | n | x | n | n | x | x
O=c1[nH]c2ccccc2nc1/C=C(\O)C1CC1 | n | 27 | n | n | n | n
Cc1ccsc1/C=C1/SC(=O)N(CC(=O)N2CCOCC2)C1=O | n | 69.8 | n | n | n | n
C/C(=N\NC(=O)c1ccc(CN2CCc3ccccc3C2)cc1)c1ccccc1O | n | n | n | n | x | x
COc1ccc(NC(=O)CSc2ccc3nnc(CCNC(=O)c4ccccc4)n3n2)cc1 | n | 40.8 | n | n | n | n
O=C1/C(=C/c2cccnc2)SC(=S)N1Cc1ccco1 | n | x | n | n | x | x
CCC(CC)C1C(C#N)=C(N)SC(N)=C1C#N | n | 38.5 | n | n | n | n
COCCCNc1nc(N)c([N+](=O)[O-])c(NC2CCCCC2)n1 | n | n | n | n | x | x
O=[N+]([O-])c1ccc(N2CCN(Cc3ccccc3)CC2)s1 | n | 31.1 | n | n | 38.0 | 50.1
CCNC(=O)C1CCCN(C(=O)c2ccc(C)c(F)c2)CC1 (centres undefined) | n | x | n | n | x | x
CCOc1ccc(N2C(=O)CC(/C=C3/N(C)c4ccccc4C3(C)C)C2=O)cc1 (centres undefined) | n | 24.8 | n | n | n | 26.1
CCN1C(=O)/C(=C/c2ccc(N3CCCC3)cc2)NC1=S | n | 150.1 | n | x | 153.8 | 141.9
CCN(CC)c1ccc(/C=C(/C#N)C(=O)NC(C)C)o1 | n | 169 | n | x | 186 | 173
CC(=O)NC(C)(c1ccccc1)c1nc(-c2cnc3ccccc3c2)cs1 (centres undefined) | n | x | n | n | x | x
SMILES | CSN deneddyl inh | TPT1 inh | HNF4A DNA FP | Rpn11 inh | caTPT1 confirm | RNase T1 counter
COc1cccc(/C=N/Nc2ccc([N+](=O)[O-])cc2)c1O | n | 37 | n | n | 57 | 68
CCN1c2ccccc2NC2C1C(C(C)=O)C(=O)N2c1ccc(Cl)cc1 (centres undefined) | n | 60.5 | 44.8 | x | 76.2 | 85.2
CCC(C)(C)C(=O)Nc1cc([N+](=O)[O-])ccc1Cl | n | n | n | n | x | x
O=C(O)Cc1sc(Nc2ccc(F)cc2)nc1-c1cccs1 | n | 68 | n | x | 49 | 63
Cc1cc(C)c2nc(/N=C(\N)NC(=O)c3ccccc3)nc(C)c2c1 | n | n | n | n | x | x
COc1ccc(NC(=O)c2ccc(Br)c(S(=O)(=O)N3CCOCC3)c2)cc1 | n | n | n | n | x | x
COc1ccc(NC(=O)C2(C)CCN2Cc2ccc(C(C)C)cc2)cc1OC (centres undefined) | n | x | n | n | x | x
Cc1cc(/C=C2/C(=O)N(C)C(=S)N2C)ccc1N1CCCC1 | n | 158.8 | n | x | 154.9 | 141.7
COc1cc(/C=C2\CC/C(=C\c3cc(OC)c(OC)c(OC)c3)C2=O)cc(OC)c1OC | n | 39 | n | n | 48 | 57
O=[N+]([O-])c1ccc(N/N=C\c2ccccc2OCc2ccccc2)cc1 | n | 85 | n | n | 101 | 108
C/C=C/c1cccc(-c2nc(C(=O)N3CCN(C)CC3)cc3c2[C@@H](CCO)N(C(=O)NC(C)C)C3)c1 | n | x | n | x | x | x
Cc1ccc(CNC(=O)[C@H]2O[C@@H](n3ccc(N)nc3=O)[C@H](O)[C@@H]2O)o1 | n | x | n | n | x | x
CN1C(=O)/C(=C/c2ccc(O)c([N+](=O)[O-])c2)NC1=S | n | n | n | n | x | x
CN(C)/C=C/C(=O)/C=C/c1cn(-c2ncc(C(F)(F)F)cc2Cl)c2ccccc12 | n | 31.6 | n | n | n | n
Cc1cc(C)c(C2=Nn3c(C)nnc3SC2C)cc1C (centres undefined) | n | n | n | n | x | x
COc1nc(N)c(S(=O)(=O)c2ccc(C)cc2)cc1C#N | n | 29 | n | n | n | 29
CCOc1ccc(/C=c2\sc3nc(-c4ccco4)nn3c2=O)cc1OCC | n | n | n | n | x | x
O=C(Nc1nc2c(F)cccc2s1)C1CC1 | n | n | n | n | x | x
CC(C)/C=C1\CC/C(=C\c2ccc(N(C)C)cc2)C1=O | n | 120.9 | n | x | 120.5 | 117.8
CNC(=O)c1cc(C(=O)c2ccc(Cl)cc2)c(Br)[nH]1 | n | n | n | n | x | x
O=C1/C(=C\c2cccc([N+](=O)[O-])c2O)SC(=S)N1Cc1ccccc1 | n | n | n | n | x | x
O=C(COC(=O)/C=C/c1ccccc1Cl)NC(=O)NCc1ccccc1 | n | x | n | n | x | x
O=C(OCc1ccccc1C(F)(F)F)c1ccc(Br)c(S(=O)(=O)N2CCOCC2)c1 | n | x | n | n | x | x
Cn1nnnc1SCc1nc2scc(-c3ccc(Cl)cc3)c2c(=O)[nH]1 | n | 28.6 | 39.2 | x | 49.8 | 59.2
CC(=O)Oc1ccccc1Cn1c(C)c(C(=O)NCc2cccc([N+](=O)[O-])c2)sc1=O | n | x | n | n | x | x
Nc1c(C(=O)NCc2ccco2)c2nc3ccccc3nc2n1CCc1ccccc1F | n | n | n | n | x | x
COc1cccc(/C=C2\SC(=S)N(c3cccnc3)C2=O)c1OC | n | n | n | n | x | x
O=[N+]([O-])c1cncn1CCN1CCOCC1 | n | x | n | n | x | x
COc1ccc(S(=O)(=O)N(C)C)cc1NC(=O)COC(=O)C1CC1 | n | x | n | n | x | x
